Here are results for 1 molecule from article PMC3518043 (Biochemistry, 2012).

Holding throughout (assay type): binding
The subject of assay [1] is histone H3 combinatorial peptide library. Kind of assay: on-bead 5,000-member combinatorial histone H3 library screen. Particulars: for occurrence of peptides with high methylation at H3K4 (me2/3) / occurrence of peptides with low methylation at H3K4 (K4unmod and K4me): PHD1-2 screen. In outline:
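One-bead-one-peptide H3 combinatorial library (5,000 members) incubated sequentially with GST-tagged PHD fingers, GST-specific primary antibody, biotinylated secondary antibody, then streptavidin-alkaline phosphatase for bead detection.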

Assay [2] has as its system unmodified histone H3 N-terminus (first eleven amino acids). Put plainly: Amplified Luminescent Proximity Homogeneous Assay. To be noted: 10 μM protein, only biotin- or only 6×His-peptide. In outline:
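Recombinant CHD5 PHD constructs and H3 (1-11) peptides carrying either a 6×His tag or biotin were diluted in StabilCoat buffer to final 10 μM protein and 1 μM peptide. Mixtures shaken 30 min at ambient temperature. Donor and acceptor beads added at 15 μg/mL each (working), then shaken 30 min in the dark. Emission read at 570/100 nm with ALPHA filters.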

The test system of assay [3] is histone H3 tail peptide (1-12). Put plainly: 1H,15N HSQC NMR titration with H3 peptide. To be noted: 0.1 mM 15N-labeled PHD1-2; H3 (1-12). The essentials:
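15N-labelled CHD5 PHD1-2 expressed in E. coli BL21(DE3) pLysS grown in 15NH4Cl minimal medium and induced with 0.5 mM IPTG. GST fusion purified on glutathione agarose and tag cleaved with PreScission protease. Buffer was 20 mM Tris pH 6.8, 150 mM NaCl, 3 mM DTT. 1H,15N HSQC spectra of 0.1 mM protein recorded at 600 MHz with increasing amounts of H3 (1-12) peptide.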

For assay [4], the system named is immobilized histone H3 (1-11). Kind of assay: surface plasmon resonance.
For the next assay, the system named is histone H3 N-terminus. Put plainly: overall signal intensity in histone peptide array / peptide screens. To be noted: both peptide screens; at the same molar concentrations.
The mark [5] stands for this setting: bivalent binding model (bivalent analyte), pH 7.5.

B1: PHD1-2: tandem PHD-fingers of CHD5 (338-468), GST fusion in pGEX-KG; tag cleaved for SPR and NMR (protein)
chain: YETDHQDYCEVCQQGGEIILCDTCPRAYHLVCLDPELEKAPEGKWSCPHCEKEGIQWEPKDDDDEEEEGGCEEEEDDHMEFCRVCKDGGELLCCDACPSSYHLHCLNPPLPEIPNGEWLCPRCTCPPLKGK
modifications: left off: GST, end not stated, kept
On to B1, for which the “occurrence of unmodified lysine-4 among positive beads” value in assay [1] (H3K4unmod, MALDI-TOF identification) is 44 out of 90. For the same molecule, in assay [1] (H3T3ph), the “occurrence of H3T3 phosphorylation among positive beads” value is 0 out of 90. Further, the “occurrence of H3T6 phosphorylation among positive beads” value in assay [1] (H3T6ph) is recorded as 0 out of 90. In assay [1] (all peptides), the “occurrence of peptides with high methylation at H3K4 (me2/3)” value worked out at 13%; the “occurrence of peptides with low methylation at H3K4 (K4unmod and K4me)” value worked out at 74%. Further, in assay [1] (peptides also containing R2me2a or R2me2s), the “occurrence of peptides with high methylation at H3K4 (me2/3)” value was 6%. In assay [1] (peptides only containing Rme2a/s at H3R2), the “occurrence of peptides with low methylation at H3K4 (K4unmod and K4me)” value was 91%. Besides, in assay [2], the “ALPHA signal with either functionalized peptide alone” value was “no signal above background”. Moreover, in assay [3], the “binding events in NMR titration” value was “two distinct binding events”. For the same molecule, the “increase in affinity (lower Kd) compared with PHD1 and PHD2 alone” value in assay [4] (1:1 Langmuir model) is recorded as 4-11 fold. The molecule further displayed an off-rate kd in assay [4] (1:1 Langmuir model, biotinylated H3 (1-11) on SA chip, pH 7.5) of 0.00348 ± 5e-05 s⁻¹. For the same molecule, in assay [4] (setting [5]), the ka1 came to 324 ± 11 M⁻¹ s⁻¹, the ka2 was 2.9×10^−5 ± 1×10^−6 1/RUs, the kd1 worked out at 0.120 ± 0.005 s⁻¹ and the kd2 is 0.00218 ± 3e-05 s⁻¹. The “slower last off-rate (kd) compared with individual domains” value in assay [4] (last off-rate of PHD1-2 vs kd values of individual domains) is reported as 5-6 fold. The “overall signal intensity compared to either domain alone” value in the assay with histone H3 N-terminus is listed as “notably higher”.
